Test results from ChEMBL document CHEMBL6182897, “Salamandamide Lipodipeptides Are Biosynthetic Intermediate Shunt Products of the Nonamodular Nonribosomal Peptide Assembly Lines of the Viscosin Family” (J Nat Prod, 2025).
Calls of active or inactive are those of the source. The calls are words filed in the database; no cut-off is given here.

What was measured:
Caco-2 [1] = assay: Cytotoxicity against human Caco-2 cells assessed as cell count up to 10 uM measured after 48 hrs by Hoechst dye based analysis; type: toxicity; settings: caco-2, 48 h
Klebsiella aerogenes = assay: Antibacterial activity against Enterobacter aerogenes ATCC13048 assessed as bacterial growth inhibition incubated for overnight by CLSI-protocol based broth micro-dilution assay; type: functional, organism-based
In short: (§1)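 Broth microdilution MIC in cation-adjusted Mueller-Hinton medium, following CLSI. Compound in 2-fold serial dilution; bacteria at a final 5 × 10^5 CFU/mL. Incubated overnight at 37 °C. MIC taken as the lowest concentration preventing visible growth.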

Nakaseomyces glabratus = assay: Antifungal activity against Candida glabrata Tu04 assessed as inhibition of fungal growth incubated for 48 hrs by TECAN M200 microtiter plate reader analysis; type: functional, organism-based
In short: (§2)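 EUCAST broth microdilution with direct colony suspension inoculum of 0.5–2.5 × 10^5 CFU/mL, using clinical Candida isolates. Medium was MOPS-buffered RPMI 1640 with glucose to a final 2%, pH 7.0. Plates incubated 48 h at 37 °C, then read at 530 nm to give MIC.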

Candida tropicalis = assay: Antifungal activity against Candida tropicalis Tu05 assessed as inhibition of fungal growth incubated for 48 hrs by TECAN M200 microtiter plate reader analysis; type: functional, organism-based; in short: as §2
Neisseria gonorrhoeae [2] = assay: Antibacterial activity against Neisseria gonorrhoeae S1441 assessed as bacterial growth inhibition incubated for overnight by CLSI-protocol based broth micro-dilution assay; type: functional, organism-based
In short: (§3)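 Neisseria MIC by CLSI broth microdilution in cation-adjusted Mueller-Hinton medium supplemented with 2.5% fetal bovine serum. Compound in 2-fold serial dilution; final inoculum 5 × 10^5 CFU/mL. Incubated overnight at 37 °C. MIC is the lowest concentration with no visible growth.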

Enterococcus faecium [3] = assay: Antibacterial activity against vancomycin-resistant Enterococcus faecium U200 assessed as bacterial growth inhibition incubated for overnight by CLSI-protocol based broth micro-dilution assay; type: functional, organism-based
In short: (§4)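 Broth microdilution per CLSI in cation-adjusted Mueller-Hinton medium (casein, beef extract, starch). Twofold serial compound dilutions were inoculated at a final 5 × 10^5 CFU/mL and incubated overnight at 37 °C. MIC was the lowest concentration with no visible growth.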

Candida albicans [4] = assay: Antifungal activity against Candida albicans Tu02 assessed as inhibition of fungal growth incubated for 48 hrs by TECAN M200 microtiter plate reader analysis; type: functional, organism-based; in short: as §2
HeLa = assay: Cytotoxicity against human HeLa cells measured after 24 hrs by resazurin staining based analysis; type: functional, cell-based
In short: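 HeLa cells in RPMI with 10% FBS were seeded at 1 × 10^4 per well onto 2-fold compound dilutions, run in duplicate. Incubation was 24 h at 37 °C, 5% CO2. Resazurin was then added (200 μM final) and incubated overnight. Resorufin fluorescence (ex 560/em 600 nm) was read relative to untreated control.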

Enterococcus faecium [5] = assay: Antibacterial activity against vancomycin-resistant Enterococcus faecium 6011 assessed as bacterial growth inhibition incubated for overnight by CLSI-protocol based broth micro-dilution assay; type: functional, organism-based; in short: as §4
Escherichia coli [6] = assay: Antibacterial activity against Escherichia coli C600 harboring Tn10 deltalpxC deltatolC mutant assessed as bacterial growth inhibition incubated for overnight by CLSI-protocol based broth micro-dilution assay; type: functional, organism-based; in short: as §4
Staphylococcus aureus = assay: Antibacterial activity against Staphylococcus aureus ATCC29213 assessed as bacterial growth inhibition incubated for overnight by CLSI-protocol based broth micro-dilution assay; type: functional, organism-based; in short: as §1
Enterococcus faecium [7] = assay: Antibacterial activity against Enterococcus faecium 115.2 assessed as bacterial growth inhibition incubated for overnight by CLSI-protocol based broth micro-dilution assay; type: functional, organism-based; in short: as §1
Homo sapiens = organism: Homo sapiens; assay: Inhibition of human leukocyte elastase using MeoSuc-Ala-Ala-Pro-Val-AMC as substrate incubated for 10 mins
Enterococcus faecium [8] = assay: Antibacterial activity against Enterococcus faecium K209.5 assessed as bacterial growth inhibition incubated for overnight by CLSI-protocol based broth micro-dilution assay; type: functional, organism-based; in short: as §1
Bacillus subtilis = assay: Antibacterial activity against Bacillus subtilis 168 assessed as bacterial growth inhibition incubated for overnight by CLSI-protocol based broth micro-dilution assay; type: functional, organism-based; in short: as §1
Candida albicans [9] = assay: Antifungal activity against Candida albicans ATCC90028 assessed as inhibition of fungal growth incubated for 48 hrs by TECAN M200 microtiter plate reader analysis; type: functional, organism-based; in short: as §2
Caco-2 [10] = assay: Cytotoxicity against human Caco-2 cells assessed as cell count up to 10 uM by Hoechst dye based analysis; type: toxicity; settings: caco-2, 10 µM
Enterococcus faecalis = assay: Antibacterial activity against Enterococcus faecalis ATCC29212 assessed as bacterial growth inhibition incubated for overnight by CLSI-protocol based broth micro-dilution assay; type: functional, organism-based; in short: as §1
[11] = tested on: Severe acute respiratory syndrome coronavirus 2; assay: Inhibition of SARS CoV-2 MPro using Boc-Abu-Tle-Leu-Gln-AMC as substrate incubated for 10 mins
In short: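 Purified SARS-CoV-2 main protease (cysteine protease) was assayed with a fluorogenic peptide substrate. AMC release was followed continuously over 10 min.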

Pseudomonas aeruginosa = assay: Antibacterial activity against Pseudomonas aeruginosa ATCC27853 assessed as bacterial growth inhibition incubated for overnight by CLSI-protocol based broth micro-dilution assay; type: functional, organism-based; in short: as §1
Klebsiella pneumoniae = assay: Antibacterial activity against Klebsiella pneumoniae ATCC12657 assessed as bacterial growth inhibition incubated for overnight by CLSI-protocol based broth micro-dilution assay; type: functional, organism-based; in short: as §1
[12] = target: Procathepsin L (Homo sapiens) (UniProt P07711); assay: Inhibition of human Cathepsin L using Z-Phe-Arg-pNA as substrate incubated for 60 mins
Procathepsin L (Homo sapiens), sequence (P07711 114-333 limits assumed): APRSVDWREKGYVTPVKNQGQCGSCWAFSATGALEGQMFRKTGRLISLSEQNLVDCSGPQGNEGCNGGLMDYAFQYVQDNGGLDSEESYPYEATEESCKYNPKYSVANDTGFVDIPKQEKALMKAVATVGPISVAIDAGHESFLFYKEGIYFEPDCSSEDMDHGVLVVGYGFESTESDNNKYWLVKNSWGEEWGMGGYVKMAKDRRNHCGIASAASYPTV

Escherichia coli [13] = assay: Antibacterial activity against Escherichia coli ATCC25922 assessed as bacterial growth inhibition incubated for overnight by CLSI-protocol based broth micro-dilution assay; type: functional, organism-based; in short: as §1
Acinetobacter baumannii = assay: Antibacterial activity against Acinetobacter baumannii 09987 assessed as bacterial growth inhibition incubated for overnight by CLSI-protocol based broth micro-dilution assay; type: functional, organism-based; in short: as §1
Neisseria gonorrhoeae [14] = assay: Antibacterial activity against Neisseria gonorrhoeae ATCC19424 assessed as bacterial growth inhibition incubated for overnight by CLSI-protocol based broth micro-dilution assay; type: functional, organism-based; in short: as §3
Candida albicans [15] = assay: Antifungal activity against Candida albicans Tu01 assessed as inhibition of fungal growth incubated for 48 hrs by TECAN M200 microtiter plate reader analysis; type: functional, organism-based; in short: as §2
Enterococcus faecium [16] = assay: Antibacterial activity against Enterococcus faecium BM4147-1 assessed as bacterial growth inhibition incubated for overnight by CLSI-protocol based broth micro-dilution assay; type: functional, organism-based; in short: as §1
Candida albicans [17] = assay: Antifungal activity against Candida albicans Tu03 assessed as inhibition of fungal growth incubated for 48 hrs by TECAN M200 microtiter plate reader analysis; type: functional, organism-based; in short: as §2
Enterococcus faecium [18] = assay: Antibacterial activity against vancomycin-resistant Enterococcus faecium BM4147 assessed as bacterial growth inhibition incubated for overnight by CLSI-protocol based broth micro-dilution assay; type: functional, organism-based; in short: as §4
SARS-CoV-2 [19] = assay: Antiviral activity against SARS-CoV-2 expressing mNeonGreen infected in human Caco-2 cells at 0.26 MOI assessed as reduction in infection rate at 2.5 to 10 uM for 48 hrs post infection by Hoechst dye based analysis relative to control; type: functional, Severe acute respiratory syndrome coronavirus 2; set-up: scale not given: the % may be the effect or the level left; settings: dose 2.5-10 µM
SARS-CoV-2 [20] = assay: Antiviral activity against SARS-CoV-2 expressing mNeonGreen infected in human Caco-2 cells at 0.26 MOI assessed as reduction in infection rate at 5 to 10 uM pre-treated with compound for 2.5 hrs followed by viral infection and measured after 48 hrs by Hoechst dye based analysis relative to control; type: functional, Severe acute respiratory syndrome coronavirus 2; set-up: scale not given: the % may be the effect or the level left; settings: dose 5-10 µM, time 50.5 hrs
SARS-CoV-2 [21] = assay: Antiviral activity against SARS-CoV-2 expressing mNeonGreen infected in Caco-2 cells at 0.26 MOI assessed as reduction in infection rate for 48 hrs post infection by Hoechst dye based analysis; type: functional, organism-based; settings: Severe acute respiratory syndrome coronavirus 2, Caco-2, 48 h
[22] = Cytotoxicity against human Caco-2 cells assessed as cell count for 48 hrs by Hoechst dye based analysis; type: toxicity

CCCCCCC[C@@H](O)CC(=O)N[C@@H](CC(C)C)C(=O)N[C@@H](CCC(N)=O)C(=O)O
Activity (Caco-2 [1]): Toxic
Activity (Klebsiella aerogenes): inactive
Activity (Nakaseomyces glabratus): inactive
Activity (Candida tropicalis): inactive
Activity (Neisseria gonorrhoeae [2]): inactive
Activity (Enterococcus faecium [3]): inactive
Activity (Candida albicans [4]): inactive
Activity (HeLa): inactive
Activity (Enterococcus faecium [5]): inactive
Activity (Escherichia coli [6]): inactive
Activity (Staphylococcus aureus): inactive
Activity (Enterococcus faecium [7]): inactive
inhibition (Homo sapiens): inactive
Activity (Enterococcus faecium [8]): inactive
Activity (Bacillus subtilis): inactive
Activity (Candida albicans [9]): inactive
Activity (Caco-2 [10]): Toxic
Activity (Enterococcus faecalis): inactive
inhibition [11]: inactive
Activity (Pseudomonas aeruginosa): inactive
Activity (Klebsiella pneumoniae): inactive
inhibition [12]: inactive
Activity (Escherichia coli [13]): inactive
Activity (Acinetobacter baumannii): inactive
Activity (Neisseria gonorrhoeae [14]): inactive
Activity (Candida albicans [15]): inactive
Activity (Enterococcus faecium [16]): inactive
Activity (Candida albicans [17]): inactive
Activity (Enterococcus faecium [18]): inactive

CCCCCCC[C@@H](O)CC(=O)N[C@@H](CC(C)C)C(=O)N[C@H](CCC(N)=O)C(=O)N[C@H]1C(=O)N[C@H](C(C)C)C(=O)N[C@H](CC(C)C)C(=O)N[C@H](CO)C(=O)N[C@@H](CC(C)C)C(=O)N[C@H](CO)C(=O)N[C@@H]([C@@H](C)CC)C(=O)O[C@@H]1C
Activity (Caco-2 [1]): Non-toxic
Activity (Caco-2 [10]): Non-toxic
Activity (SARS-CoV-2 [19]): 60%
Activity (SARS-CoV-2 [20]): 85%
EC50 (SARS-CoV-2 [21]): 3.3 µM
CC50 at 48 h [22]: > 20 µM
